Source: ChEMBL document CHEMBL1137800, “Evaluation of marine sponge metabolites for cytotoxicity and signal transduction activity” (J Nat Prod, 1993)
Values after ≈ are worked out from the molar mass of the structure shown. Active and inactive are the calls of the source. The calls are words filed in the database; no cut-off is given here.

Assays:
HT-29 = experiment: Cytotoxicity against human HT-29 cells after 48 hrs by MTT assay; format: functional, cell-based; conditions: HT-29, 48 h
In short: (§1)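 A549 and HT-29 cells grown in RPMI 1640 with 10% horse serum and exposed at 37° in gentamicin-containing medium, with MeOH vehicle evaporated. Exposure ran 48 h […] before MTT was added for 90 min. Formazan dissolved in acidified iPrOH and A570 read. IC50 from logit-regression of absorbance versus drug-free wells; 5-fluorouracil and adriamycin included as controls.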

P388 = experiment: Cytotoxicity against mouse P388 cells after 48 hrs by MTT assay; format: functional, cell-based; conditions: P388, 48 h
In short: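 P-388 cells seeded at 1×10^5 cells/ml in RPMI 1640 with 10% horse serum and gentamicin (50 μg/ml). Exposed 48 h at 37° to compound at 10.0, 1.0, 0.10 or 0.010 μg/ml; MeOH vehicle evaporated under vacuum. MTT added for 90 min, formazan dissolved in acidified iPrOH, A570 read. IC50 from linear regression of logit-transformed absorbance relative to drug-free wells.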

A549 [1] = experiment: Cytotoxicity against human A549 cells after 48 hrs by MTT assay; format: functional, cell-based; conditions: A549, 48 h; in short: as §1
Mus musculus [2] = species: Mus musculus; experiment: Induction of PKC-mediated mouse EL-4.IL-2 cells adherence by MTT assay
In short: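 EL-4.IL-2 cells (2.5×10^5/well) in RPMI 1640 with 10% FCS and 2-mercaptoethanol, incubated 1 h at 37° with compound in triplicate, without PMA and also with 16 nM PMA (final), EtOH ≤1.25%. Non-adherent cells removed by four shaking washes. Adherent cells quantified by MTT (4 h) with iPrOH solubilisation at 570 nm. Parallel unwashed plate monitored cytotoxicity.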

[3] = Cytotoxicity against mouse EL-4.IL-2 cells after 3 to 4 days by Trypan blue exclusion test; format: functional, cell-based
Mus musculus [4] = species: Mus musculus; experiment: Inhibition of PKC-mediated mouse EL-4.IL-2 cells adherence by MTT assay
In short: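 Mouse EL-4.IL-2 cells (2.5×10^5/well, within 15 passages of frozen stock) incubated 1 h at 37° with compounds in triplicate, with PMA (16 nM final) or without PMA; final EtOH ≤1.25%. Four shaker wash cycles. Adherent cells read by MTT, 4 h at 37°, formazan dissolved in iPrOH, A570. A parallel unwashed plate without PMA monitored cytotoxicity. Adherence inhibitor: blocks PMA-induced adherence, induces none alone, not cytotoxic.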

M19-MEL = experiment: Cytotoxicity against human M19-MEL cells; format: functional; conditions: read-out: Log10LC50 (converted)
SK-MEL-5 = experiment: Cytotoxicity against human SK-MEL-5 cells; format: functional; conditions: read-out: Log10LC50 (converted)
Malme-3M = experiment: Cytotoxicity against human MALME-3M cells; format: functional; conditions: read-out: Log10LC50 (converted)
A549 [5] = experiment: Antitumor activity against human A549 cells xenografted in mouse at 0.3 mg/kg relative to control; format: functional
Mus musculus [6] = experiment: Toxicity in human A549 cells xenografted mouse at 0.3 mg/kg; format: organism-based; parameters: dose 0.3 mg/kg; conditions: in vivo

[C-]#[N+][C@@]12CCC(=C)[C@H]3[C@H](CC(C)(C)NC=O)C[C@H](C)[C@@H](CC[C@@H]1C)[C@@H]32
IC50 (HT-29): 3.5 µg/mL (≈ 10.2 µM) | IC50 (P388): 4.2 µg/mL (≈ 12.3 µM) | IC50 (A549 [1]): 5.3 µg/mL (≈ 15.5 µM) | Activity (Mus musculus [2]): Active | IC50 [3]: 2.9 µg/mL (≈ 8.47 µM)

C[C@H]1CC[C@H]2C(C)(C)CCC[C@]23Oc2ccc(O)cc2C[C@]13C [AUREOL]
IC50 (HT-29): 4.7 µg/mL (≈ 14.9 µM) | Activity (Mus musculus [4]): Active | IC50 (P388): > 20 µg/mL | IC50 (A549 [1]): 4.3 µg/mL (≈ 13.7 µM) | IC50 [3]: 9.9 µg/mL (≈ 31.5 µM)

CSc1c2c3c(n1C)C(=O)C(=O)C(Cl)=C3NCC2 [BATZELLINE A]
IC50 (HT-29): 2.8 µg/mL (≈ 9.9 µM) | IC50 (P388): 5.3 µg/mL (≈ 18.7 µM) | IC50 (A549 [1]): 0.7 µg/mL (≈ 2.48 µM) | Activity (Mus musculus [2]): Active | CC50 (M19-MEL): 6.61 µM | CC50 (SK-MEL-5): 6.61 µM | IC50 [3]: 22.9 µg/mL (≈ 81 µM) | CC50 (Malme-3M): 15.5 µM | Activity (A549 [5]): inactive

CCCCCCCCCCCCCCCC[C@@]1(OC)C=C[C@@H](CC(=O)OC)OO1 [CHONDRILLIN]
IC50 (HT-29): 1.1 µg/mL (≈ 2.67 µM) | IC50 (P388): 2.4 µg/mL (≈ 5.82 µM) | IC50 (A549 [1]): 0.3 µg/mL (≈ 0.727 µM) | Activity (Mus musculus [2]): Active | IC50 [3]: 0.4 µg/mL (≈ 0.969 µM) | Activity (A549 [5]): inactive

COC1=Cc2ccnc3ccnc(c23)C1=O [DEMETHYLOXY-AAPTAMINE]
IC50 (HT-29): 1.5 µg/mL (≈ 7.07 µM) | IC50 (P388): 1.6 µg/mL (≈ 7.54 µM) | IC50 (A549 [1]): 5.2 µg/mL (≈ 24.5 µM) | Activity (Mus musculus [2]): Active | IC50 [3]: < 0.05 µg/mL

CN(C)CCc1c2ncsc2c2c3c(c4ccccc4nc13)C=CN2C [DERCITIN]
IC50 (HT-29): 0.02 µg/mL (≈ 0.0555 µM) | Activity (Mus musculus [4]): Active | IC50 (P388): 0.2 µg/mL (≈ 0.555 µM) | IC50 (A549 [1]): 0.07 µg/mL (≈ 0.194 µM) | IC50 [3]: < 6 µg/mL

[C-]#[N+]C(C)(C)C[C@@H]1C[C@H](C)[C@H]2CC[C@H](C)[C@@]3([N+]#[C-])CCC(=C)[C@@H]1[C@H]23 [DIISOCYANOAMPHILECTENE]
IC50 (HT-29): 1.2 µg/mL (≈ 3.7 µM) | IC50 (P388): 0.7 µg/mL (≈ 2.16 µM) | IC50 (A549 [1]): 13 µg/mL (≈ 40.1 µM)

O=C1C[C@H]2S[C@H]3C[C@]2(C=C1Br)C1=C(N3)C(=O)c2[nH]cc3c2C1=NCC3 [DISCORHABDINE A]
IC50 (HT-29): 0.01 µg/mL (≈ 0.024 µM) | IC50 (P388): 0.1 µg/mL (≈ 0.24 µM) | IC50 (A549 [1]): 0.04 µg/mL (≈ 0.0961 µM) | Activity (Mus musculus [2]): Active | IC50 [3]: 4.8 µg/mL (≈ 11.5 µM)

Cn1cc2c3c1C(=O)C1=C(C3=NCC2)C2(C=C(Br)C(=O)C(Br)=C2)CCN1 [DISCORHABDIN]
IC50 (HT-29): 0.1 µg/mL (≈ 0.21 µM) | IC50 (P388): 0.5 µg/mL (≈ 1.05 µM) | IC50 (A549 [1]): 0.3 µg/mL (≈ 0.629 µM) | Activity (Mus musculus [2]): Active | IC50 [3]: 0.5 µg/mL (≈ 1.05 µM)

C[C@H]1C[C@]2(O[C@H]3C[C@H]4[C@@H]5CC[C@H]6C[C@H](O)CC[C@]6(C)[C@H]5[C@@H](O)C[C@]4(C)[C@H]3[C@@]2(C)O)OC1(C)C [EPIHIPPURISTANOL]
IC50 (HT-29): 0.05 µg/mL (≈ 0.108 µM) | IC50 (P388): 0.5 µg/mL (≈ 1.08 µM) | IC50 (A549 [1]): 0.04 µg/mL (≈ 0.0865 µM)

CO[C@H]([C@H](C)/C=C/N(C)C=O)[C@@H](C)C(=O)CC[C@H](C)[C@H](C[C@@H]1OC(=O)C[C@@H](OC(N)=O)C[C@H](C)C[C@H](O)[C@H](C)[C@@H](OC)c2coc(n2)-c2coc(n2)-c2coc(n2)/C=C/C[C@H](OC)[C@H]1C)OC [KABIRAMIDE C]
IC50 (P388): 0.3 µg/mL (≈ 0.318 µM) | IC50 (A549 [1]): 0.8 µg/mL (≈ 0.849 µM) | Activity (Mus musculus [2]): Active | IC50 [3]: 0.3 µg/mL (≈ 0.318 µM)

C/C1=C/C(=O)O[C@@H]2C[C@@H](CC[C@H](C)/C=C\C=C\CC1)O[C@@](O)([C@@H]1CSC(=O)N1)C2 [LATRUNCULIN A]
IC50 (HT-29): 0.06 µg/mL (≈ 0.142 µM) | Activity (Mus musculus [4]): Active | IC50 (P388): 4.1 µg/mL (≈ 9.73 µM) | IC50 (A549 [1]): 0.06 µg/mL (≈ 0.142 µM) | Activity (Mus musculus [6]): Non-toxic | IC50 [3]: 0.1 µg/mL (≈ 0.237 µM) | T/C (A549 [5]): 146%

O[C@]12C=C(c3nccc4c3[nH]c3ccccc34)[C@@H]3CCN(CCCC/C=C\CC1)C[C@@]31C[C@@H]3/C=C\CCCCN3[C@H]12 [MANZAMINE A]
IC50 (HT-29): 0.8 µg/mL (≈ 1.46 µM) | IC50 (P388): 2.4 µg/mL (≈ 4.37 µM) | IC50 (A549 [1]): 1.3 µg/mL (≈ 2.37 µM)

C1=C\CC[C@]23CN4CCCC/C=C\CC[C@@]5(O[C@H]5[C@@H](c5nccc6c5[nH]c5ccccc56)[C@@H]2CC4)[C@@H]3NCCCC/1 [MANZAMINE B]
IC50 (HT-29): 1.6 µg/mL (≈ 2.9 µM) | IC50 (P388): 6.6 µg/mL (≈ 12 µM) | IC50 (A549 [1]): 4.5 µg/mL (≈ 8.17 µM)

C1=C\CCCCN(CCc2nccc3c2[nH]c2ccccc23)CCCC/1 [MANZAMINE C]
IC50 (HT-29): 1.5 µg/mL (≈ 4.32 µM) | IC50 (P388): 2.6 µg/mL (≈ 7.48 µM) | IC50 (A549 [1]): 3.5 µg/mL (≈ 10.1 µM) | Activity (Mus musculus [2]): Active | IC50 [3]: 12 µg/mL (≈ 34.5 µM)

O=C1c2nccc(O)c2-c2nc3ccccc3c3ccnc1c23 [MERIDINE]
IC50 (HT-29): 0.2 µg/mL (≈ 0.668 µM) | IC50 (P388): 2 µg/mL (≈ 6.68 µM) | IC50 (A549 [1]): 4.5 µg/mL (≈ 15 µM) | Activity (Mus musculus [2]): Active | IC50 [3]: 8.8 µg/mL (≈ 29.4 µM)

CC1(C)CCC[C@]2(C)[C@H]3C=C4C=C(O)C(=O)C=C4O[C@@]3(C)CC[C@@H]12 [PUUPEHENONE]
IC50 (HT-29): 0.2 µg/mL (≈ 0.609 µM) | IC50 (P388): 1.3 µg/mL (≈ 3.96 µM) | IC50 (A549 [1]): 0.4 µg/mL (≈ 1.22 µM)

CC1=CC(=O)[C@]2(C)CC[C@H]([C@H](C)CC(=O)CC(C)C)[C@H]2CC1 [REISWIGIN A]
IC50 (HT-29): 6 µg/mL (≈ 19.7 µM) | IC50 (P388): 8.5 µg/mL (≈ 27.9 µM) | IC50 (A549 [1]): 7.2 µg/mL (≈ 23.6 µM)

CC[C@H](C)[C@H]1C(=O)NCCC(=O)N[C@H]([C@@H](C)CC)C(=O)N(C)[C@@H](C(C)C)C(=O)N(C)[C@@H](C)C(=O)NCCC(=O)N[C@H](CC(C)C)C(=O)N(C)[C@H]([C@@H](C)CC)C(=O)O[C@H](C)[C@H](NC(=O)[C@@H](CC(C)C)N(C)C(=O)[C@@H](NC(=O)COC)C(C)C)C(=O)NCCC(=O)N[C@H](CC(C)C)C(=O)N1C [THEONELLAMINE B]
IC50 (HT-29): 5.1 µg/mL (≈ 3.63 µM) | IC50 (P388): > 20 µg/mL | IC50 (A549 [1]): 5.3 µg/mL (≈ 3.77 µM)
